Measurements: ChEMBL document CHEMBL1143415, “Differential fungicidal activities of amphotericin B and voriconazole against Aspergillus species determined by microbroth methodology” (Antimicrob Agents Chemother, 2007)
Values after ≈ are worked out from the molar mass of the structure shown.

Legend:
[1] = system: Aspergillus terreus; experiment: Antifungal activity against Aspergillus terreus isolate after 8 hrs by microbroth colorimetric XTT method relative to control; type: functional
[2] = system: Aspergillus fumigatus; experiment: Antifungal activity against Aspergillus fumigatus isolate after 24 hrs by microbroth colorimetric XTT method; type: functional, organism-based
Procedure, shortened: (§1)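 Done after the 48 h M38-A MIC plates. Clear wells and the 0.5× MIC well were aspirated, washed twice with 37°C saline, refilled with fresh RPMI, then incubated 24 h at 37°C. XTT (0.1 mg/ml) with menadione (25 μM), both final, was added for 2 h. A450/630 was read minus background from conidia-free wells. MFC = lowest concentration with absorbance <0.01, a cutoff set by ROC against microscopic growth.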

[3] = system: Aspergillus fumigatus; experiment: Antifungal activity against Aspergillus fumigatus ATCC MYA-3626 after 48 hrs by CLSI M38-A microdilution method; type: functional
Procedure, shortened: (§2)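 CLSI M38-A broth microdilution in RPMI 1640 (L-glutamine, no bicarbonate, 0.165 M MOPS, pH 7.0). Conidia come from potato dextrose agar slants grown 5 to 7 days at 35°C, suspended in saline with 0.025% Tween 20 and counted by hemacytometer. Final inoculum 0.5 × 10^4 to 5 × 10^4 CFU/ml. Twofold dilutions in flat-bottom plates, 37°C for 48 h. MIC is the lowest concentration with no visible growth. Duplicate plates, two experiments.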

[4] = system: Aspergillus fumigatus; experiment: Antifungal activity against Aspergillus fumigatus isolate at 20 CFU infectious rate after 24 hrs by culture-based CFU method; type: functional
Procedure, shortened: (§3)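 Done after the 48 h M38-A MIC plates. Clear wells and the 0.5× MIC well were pipetted five times, and 20 μl or 100 μl was subcultured on Sabouraud dextrose agar for 24–48 h at 37°C before CFU counting. MFC = lowest concentration giving no growth for each volume.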

[5] = system: Aspergillus terreus; experiment: Antifungal activity against Aspergillus terreus ATCC MYA-3633 after 24 hrs by microbroth colorimetric XTT method; type: functional; procedure, shortened: as §1
[6] = system: Aspergillus flavus; experiment: Antifungal activity against Aspergillus flavus ATCC MYA-3631 after 24 hrs by microbroth colorimetric XTT method; type: functional; procedure, shortened: as §1
[7] = system: Aspergillus flavus; experiment: Antifungal activity against Aspergillus flavus isolate after 8 hrs by microbroth colorimetric XTT method relative to control; type: functional
[8] = system: Aspergillus fumigatus; experiment: Antifungal activity against Aspergillus fumigatus isolate after 8 hrs by microbroth colorimetric XTT method relative to control; type: functional
[9] = system: Aspergillus fumigatus; experiment: Antifungal activity against Aspergillus fumigatus isolate at 100 CFU infectious rate after 24 hrs by culture-based CFU method; type: functional; procedure, shortened: as §3
[10] = system: Aspergillus terreus; experiment: Antifungal activity against Aspergillus terreus ATCC MYA-3633 after 24 to 48 hrs by culture-based CFU method; type: functional; procedure, shortened: as §3
[11] = system: Aspergillus flavus; experiment: Antifungal activity against Aspergillus flavus isolate at 20 CFU infectious rate after 24 hrs by culture-based CFU method; type: functional; procedure, shortened: as §3
[12] = system: Aspergillus fumigatus; experiment: Ratio of MFC for Aspergillus fumigatus isolate to MIC for Aspergillus fumigatus isolate; type: functional
Procedure, shortened: (§4)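 Per-isolate ratio of the XTT-based MFC (24 h post-wash regrowth, absorbance cutoff 0.01) to the 48 h CLSI M38-A MIC, taken as the median of two replicate experiments. A ratio of ≤4 was counted fungicidal and >4 fungistatic.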

[13] = system: Aspergillus terreus; experiment: Antifungal activity against Aspergillus terreus isolate at 100 CFU infectious rate after 24 hrs by culture-based CFU method; type: functional; procedure, shortened: as §3
[14] = system: Aspergillus fumigatus; experiment: Antifungal activity against Aspergillus fumigatus isolate after 48 hrs by CLSI M38-A microdilution method; type: functional; procedure, shortened: as §2
[15] = system: Aspergillus flavus; experiment: Antifungal activity against Aspergillus flavus ATCC MYA-3631 after 48 hrs by CLSI M38-A microdilution method; type: functional
Procedure, shortened: (§5)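 CLSI M38-A broth microdilution. Conidia came from 5–7 d potato dextrose agar slants at 35°C, suspended in saline with 0.025% Tween 20 and counted by hemacytometer. Final inoculum was 0.5×10^4 to 5×10^4 CFU/ml in RPMI 1640 with MOPS, pH 7.0. Final drug ranges: amphotericin B 0.015–16 mg/liter, voriconazole 0.008–8 mg/liter. Plates ran 48 h at 37°C. MIC = lowest concentration with no visible growth. Duplicate plates; experiments done twice.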

[16] = system: Aspergillus flavus; experiment: Antifungal activity against Aspergillus flavus isolate after 24 hrs by microbroth colorimetric XTT method; type: functional, organism-based; procedure, shortened: as §1
[17] = system: Aspergillus flavus; experiment: Antifungal activity against Aspergillus flavus ATCC MYA-3631 after 24 to 48 hrs by culture-based CFU method; type: functional; procedure, shortened: as §3
[18] = system: Aspergillus terreus; experiment: Antifungal activity against Aspergillus terreus ATCC MYA-3633 after 48 hrs by CLSI M38-A microdilution method; type: functional; procedure, shortened: as §5
[19] = system: Aspergillus fumigatus; experiment: Antifungal activity against Aspergillus fumigatus ATCC MYA-3626 after 24 to 48 hrs by culture-based CFU method; type: functional; procedure, shortened: as §3
[20] = system: Aspergillus terreus; experiment: Ratio of MFC for Aspergillus terreus isolate to MIC for Aspergillus terreus isolate; type: functional; procedure, shortened: as §4
[21] = system: Aspergillus fumigatus; experiment: Antifungal activity against Aspergillus fumigatus ATCC MYA-3626 after 24 hrs by microbroth colorimetric XTT method; type: functional; procedure, shortened: as §1
[22] = system: Aspergillus flavus; experiment: Ratio of MFC for Aspergillus flavus isolate to MIC for Aspergillus flavus isolate; type: functional; procedure, shortened: as §4
[23] = system: Aspergillus flavus; experiment: Antifungal activity against Aspergillus flavus isolate at 100 CFU infectious rate after 24 hrs by culture-based CFU method; type: functional; procedure, shortened: as §3
[24] = system: Aspergillus terreus; experiment: Antifungal activity against Aspergillus terreus isolate after 24 hrs by microbroth colorimetric XTT method; type: functional, organism-based; procedure, shortened: as §1
[25] = system: Aspergillus terreus; experiment: Antifungal activity against Aspergillus terreus isolate at 20 CFU infectious rate after 24 hrs by culture-based CFU method; type: functional; procedure, shortened: as §3
[26] = system: Aspergillus terreus; experiment: Antifungal activity against Aspergillus terreus isolate after 48 hrs by CLSI M38-A microdilution method; type: functional; procedure, shortened: as §5
[27] = system: Aspergillus flavus; experiment: Antifungal activity against Aspergillus flavus isolate after 48 hrs by CLSI M38-A microdilution method; type: functional; procedure, shortened: as §5
[28] = system: Aspergillus fumigatus; experiment: Antifungal activity against Aspergillus fumigatus isolate after 48 hrs by NCCLS M38-A broth microdilution method; type: functional; procedure, shortened: as §5
[29] = system: Aspergillus terreus; experiment: Antifungal activity against Aspergillus terreus isolate after 6 to 8 hrs by microbroth colorimetric XTT method relative to control; type: functional
[30] = system: Aspergillus fumigatus; experiment: Antifungal activity against Aspergillus fumigatus isolate after 6 to 8 hrs by microbroth colorimetric XTT method relative to control; type: functional
[31] = system: Aspergillus flavus; experiment: Antifungal activity against Aspergillus flavus isolate after 48 hrs by NCCLS M38-A broth microdilution method; type: functional; procedure, shortened: as §5
[32] = system: Aspergillus flavus; experiment: Antifungal activity against Aspergillus flavus isolate after 6 to 8 hrs by microbroth colorimetric XTT method relative to control; type: functional

SMILES: C[C@@H]1[C@H](O)[C@@H](C)/C=C/C=C/C=C/C=C/C=C/C=C/C=C/[C@H](O[C@@H]2O[C@H](C)[C@@H](O)[C@H](N)[C@@H]2O)C[C@@H]2O[C@](O)(C[C@@H](O)C[C@@H](O)[C@H](O)CC[C@@H](O)C[C@@H](O)CC(=O)O[C@H]1C)C[C@H](O)[C@H]2C(=O)O [AMPHOTERICIN B]
- Activity [1]: 3%
- EC50 [2]: 0.95 µg/mL (≈ 1.03 µM)
- MFC [2]: 1 µg/mL (≈ 1.08 µM)
- MIC [3]: 1 µg/mL (≈ 1.08 µM)
- MFC [4]: 1 µg/mL (≈ 1.08 µM)
- MFC [5]: > 16 µg/mL
- MFC [6]: 2 µg/mL (≈ 2.16 µM)
- Activity [7]: 3%
- Activity [8]: 16%
- MFC [9]: 2 µg/mL (≈ 2.16 µM)
- MFC [10]: > 2 µg/mL
- MFC [11]: 1 µg/mL (≈ 1.08 µM)
- MFC/MIC ratio [12]: 2
- MFC [13]: > 16 µg/mL
- MIC [14]: 1 µg/mL (≈ 1.08 µM)
- MIC [15]: 1 µg/mL (≈ 1.08 µM)
- EC50 [16]: 1.1 µg/mL (≈ 1.19 µM)
- MFC [16]: 2 µg/mL (≈ 2.16 µM)
- MFC [17]: 1 µg/mL (≈ 1.08 µM)
- MIC [18]: 2 µg/mL (≈ 2.16 µM)
- MFC [19]: 1 µg/mL (≈ 1.08 µM)
- MFC/MIC ratio [20]: 16
- MFC [21]: 1 µg/mL (≈ 1.08 µM)
- MFC/MIC ratio [22]: 2
- MFC [23]: 2 µg/mL (≈ 2.16 µM)
- EC50 [24]: 9.55 µg/mL (≈ 10.3 µM)
- MFC [24]: > 16 µg/mL
- MFC [25]: > 16 µg/mL
- MIC [26]: 2 µg/mL (≈ 2.16 µM)
- MIC [27]: 1 µg/mL (≈ 1.08 µM)

SMILES: C[C@@H](c1ncncc1F)[C@](O)(Cn1cncn1)c1ccc(F)cc1F [VORICONAZOLE]
- EC50 [2]: 2.34 µg/mL (≈ 6.7 µM)
- MFC [2]: > 8 µg/mL
- MIC [3]: 1 µg/mL (≈ 2.86 µM)
- MFC [4]: 2 µg/mL (≈ 5.73 µM)
- MFC [5]: > 8 µg/mL
- MFC [6]: > 4 µg/mL
- MFC90 [28]: 0.25 mg/L (≈ 0.716 µM)
- MFC [9]: > 8 µg/mL
- MFC [10]: 2 µg/mL (≈ 5.73 µM)
- MFC [11]: 0.5 µg/mL (≈ 1.43 µM)
- MFC/MIC ratio [12]: > 16
- MFC [13]: > 8 µg/mL
- MIC [14]: 0.5 µg/mL (≈ 1.43 µM)
- Activity [29]: 36%
- MIC [15]: 0.5 µg/mL (≈ 1.43 µM)
- EC50 [16]: 1.96 µg/mL (≈ 5.61 µM)
- MFC [16]: 4 µg/mL (≈ 11.5 µM)
- MFC [17]: 0.5 µg/mL (≈ 1.43 µM)
- MIC [18]: 0.5 µg/mL (≈ 1.43 µM)
- MFC [19]: > 4 µg/mL
- Activity [30]: 14%
- MFC/MIC ratio [20]: 8
- MFC90 [31]: 0.25 mg/L (≈ 0.716 µM)
- MFC [21]: > 8 µg/mL
- MFC/MIC ratio [22]: 4
- Activity [32]: 16%
- MFC [23]: 1 µg/mL (≈ 2.86 µM)
- EC50 [24]: 11.7 µg/mL (≈ 33.5 µM)
- MFC [24]: > 8 µg/mL
- MFC [25]: 8 µg/mL (≈ 22.9 µM)
- MIC [26]: 1 µg/mL (≈ 2.86 µM)
- MIC [27]: 0.5 µg/mL (≈ 1.43 µM)
